Rows were chosen to be rich in hits. Some 1.8% of all compounds tested hit in one or more screens of this group.
NPY1 pot ag – NPY-Y1 receptor potentiators or agonists, primary screen, cell-based; Neuropeptide Y receptor type 1 (Homo sapiens), P25929; NPY-Y1 expressing cells, potentiator/agonist activation; activation, % at 3.6 µM; hit rate 0.37% among 220,000; AID 1304, 2008; in the data active means activation above about 33%, passing the limit was not always enough;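 further: cells stimulated with NPY at EC10 then isoproterenol at EC100; 0% = low agonist plus stimulus and 100% = saturating agonist plus stimulus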
Target sequence (P25929 whole entry, looked up): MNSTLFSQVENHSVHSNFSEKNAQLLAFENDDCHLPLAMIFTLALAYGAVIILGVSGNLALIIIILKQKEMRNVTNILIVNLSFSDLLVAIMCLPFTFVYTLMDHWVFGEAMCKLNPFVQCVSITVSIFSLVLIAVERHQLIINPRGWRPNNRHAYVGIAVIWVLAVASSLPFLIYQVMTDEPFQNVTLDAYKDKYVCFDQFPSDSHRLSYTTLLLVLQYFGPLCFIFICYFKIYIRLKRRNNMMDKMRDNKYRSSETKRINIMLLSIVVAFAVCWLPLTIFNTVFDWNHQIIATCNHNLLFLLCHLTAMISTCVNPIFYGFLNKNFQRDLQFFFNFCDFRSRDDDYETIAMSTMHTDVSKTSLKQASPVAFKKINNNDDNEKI
NPY Y2 blocker – NPY-Y2 receptor antagonists, primary screen, cell-based. Neuropeptide Y receptor type 2 (Homo sapiens), P49146. NPY-Y2 expressing cells, antagonist mode. inhibition, % at 2.7 µM. hit rate 0.99% among 140,000; in the data active means inhibition above about 17%;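 further: 0% = vehicle with agonist challenge and 100% = reference antagonist with challenge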
Target sequence (P49146 whole entry, looked up): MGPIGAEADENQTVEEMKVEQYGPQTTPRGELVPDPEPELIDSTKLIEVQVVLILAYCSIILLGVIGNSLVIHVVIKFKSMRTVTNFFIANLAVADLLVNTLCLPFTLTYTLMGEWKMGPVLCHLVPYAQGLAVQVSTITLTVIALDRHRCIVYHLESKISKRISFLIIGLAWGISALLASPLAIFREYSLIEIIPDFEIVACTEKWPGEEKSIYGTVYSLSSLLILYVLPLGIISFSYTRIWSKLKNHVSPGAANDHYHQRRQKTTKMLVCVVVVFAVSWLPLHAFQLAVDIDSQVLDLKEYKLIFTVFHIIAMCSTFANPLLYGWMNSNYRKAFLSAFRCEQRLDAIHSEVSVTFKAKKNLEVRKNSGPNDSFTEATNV
NPY Y1 blocker – NPY-Y1 receptor antagonists, primary screen, cell-based. Neuropeptide Y receptor type 1 (Homo sapiens), P25929. HEK293-CNG Y1 cells, membrane potential fluorescence; NPY at EC95, then isoproterenol. inhibition, % at 3.6 µM. hit rate 1% among 200,000. AID 1040, 2008;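 active means inhibition above the campaign mean inhibition of all tested compounds plus 3 SD, cut at about 20% in these data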;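 further: 0% = DMSO wells given NPY plus isoproterenol and 100% = isoproterenol alone without NPY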
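Material: HEK293 cells with Y1 receptor plus CNG channel; times: compound incubation 1 h at room temperature, readout 45 min post-stimulation; signal: fluorescence, membrane potential probe; read-out basis: fluorescence ratio normalized to % inhibition between controls; benchmarks: full-block control isoproterenol-only wells, zero-block control NPY plus isoproterenol wells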
NPY2 pot ag – NPY-Y2 potentiators or agonists, primary screen, cell-based; Neuropeptide Y receptor type 2 (Homo sapiens), P49146; cells expressing NPY-Y2, potentiator/agonist read-out; activation, % at 3.6 µM; hit rate 0.45% among 220,000; AID 1359, 2008; in the data active means activation above about 27%;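 further: cells stimulated with NPY near EC25 plus isoproterenol at EC100; 0% = vehicle plus submaximal agonist and 100% = vehicle plus saturating agonist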
NPY-Y2 confirm – NPY-Y2 potentiators or agonists, confirmation, cell-based | activation, % at 3.6 µM | cell-based NPY-Y2 potentiator/agonist assay | hit rate 20% among 450 | AID 1539, 2009 | shares compounds with NPY2 pot ag; in the data active means activation above about 33%
NPY-Y1 counter – NPY-Y1 potentiators or agonists, counter-screen for NPY-Y2 potentiator project, cell-based, fluorescence | shares compounds with NPY2 pot ag | Y1 HEK293-CNG cells, membrane potential fluorescence | activation, % at 3.6 µM | hit rate 20% among 450; in the data active means activation above about 45%;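 further: cells stimulated with submaximal NPY then isoproterenol with phosphodiesterase inhibitor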
NPY-Y1 agonist 2 – NPY-Y1 direct agonists, selectivity assay for NPY-Y2 potentiator project, cell-based, fluorescence; shares compounds with NPY2 pot ag; HEK293 Y1-CNGC, membrane potential fluorescence, agonism; activation, % at 3.6 µM; hit rate 37% among 450; AID 1702, 2009;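 active means activation above the mean of DMSO-only control wells plus 3 SD, cut at about 18% in these data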;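 further: cells stimulated with 1 µM isoproterenol plus the PDE inhibitor Ro 20-1724; 0% = isoproterenol with DMSO and no NPY and 100% = 40 nM NPY; Y1 agonists lower the membrane potential dye signal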
CNGC inhibitor – CNGC cAMP sensor activity inhibitors, counter-screen for NPY-Y2 potentiator project, cell-based, HEK293-CNG parental, membrane potential fluorescence | shares compounds with NPY2 pot ag | isoproterenol cAMP | inhibition, % at 3.6 µM | hit rate 32% among 450;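 active means inhibition above the control-well mean plus 3 SD of those wells, cut at about 22% in these data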;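 further: 0% = DMSO with isoproterenol and 100% = DMSO without isoproterenol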
NPY-Y2 ag 2 – NPY-Y2 direct agonists, counter-screen for NPY-Y2 potentiator project, cell-based, fluorescence | hit rate 56% among 450 | activation, % at 3.6 µM | HEK293 Y2/CNGC cells, membrane potential fluorescence, agonist mode | shares compounds with NPY2 pot ag;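 active means activation above the mean of solvent-only control wells plus 3 SD, cut at about 10% in these data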;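 further: cells stimulated by isoproterenol with no NPY added so direct agonism is tested; 0% = DMSO with isoproterenol alone and 100% = NPY at EC100 plus isoproterenol; agonism lowers probe fluorescence through less cAMP and CNG channel opening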
* marks the source's active call; other numbers are inactive results; / = not tested or not shown.

SMILES	NPY1 pot ag	NPY Y2 blocker	NPY Y1 blocker	NPY2 pot ag	NPY-Y2 confirm	NPY-Y1 counter	NPY-Y1 agonist 2	CNGC inhibitor	NPY-Y2 ag 2
O=C(Nc1ccccc1)c1ccccc1NS(=O)(=O)c1ccc(Cl)s1	47.2	7.0	2.0	13.8	/	/	/	/	/
CC(C)(C)C1CCc2sc(C(=O)NNC(=O)CCl)cc2C1 (stereo not given)	-14.8	/	8.8	0.3	/	/	/	/	/
COc1ccc(CCN2C(=S)N(C)C(=O)C2CC(=O)Nc2ccc(F)cc2)cc1 (stereo not given)	29.2	/	/	11.9	/	/	/	/	/
O=S(=O)(c1ccc(Cl)cc1)N1CCC(O)(CN2CCN(Cc3ccccc3)CC2)CC1	3.1	/	1.9	-1.9	/	/	/	/	/
COc1ccc(OCC(O)CNC(=O)Nc2ccc(F)cc2)cc1 (stereo not given)	11.3	/	/	-4.9	/	/	/	/	/
O=C(Nc1cccc([N+](=O)[O-])c1)c1cc2ccccc2cc1O	27.9	/	/	57.4*	5.7	-20.5	-12.5	1.5	11.2*
Cc1ccc(NS(=O)(=O)c2cc([N+](=O)[O-])ccc2NNC(=S)Nc2cccc(Cl)c2)c(C)c1	38.5	-7.2	-10.7	30.9*	76.4*	96.8*	78.9*	62.0*	75.3*
Cc1ccc(NC(=S)N(CCN2CCOCC2)Cc2cc3cc4c(cc3[nH]c2=O)OCO4)cc1	21.2	/	-4.8	-0.6	/	/	/	/	/
Cc1ncccc1C(=O)N1CCCC(C(=O)c2ccc3c4c(cccc24)CC3)C1 (stereo not given)	-9.4	/	-0.3	72.2*	1.1	2.5	-6.9	7.5	7.8
N=C1CCC(=N)c2c1c(O)c1ccccc1c2O	32.5	/	/	40.7*	21.1	23.5	23.2*	21.2	18.2*
O=[N+]([O-])c1ccc(S(=O)(=O)Nc2nc3ccccc3nc2Nc2ccccc2)cc1	26.1	/	-2.8	0.9	/	/	/	/	/
NC(=O)NC(=O)COC(=O)CC12CC3CC(CC(C3)C1)C2	9.6	/	-7.6	3.3	/	/	/	/	/
CC(C)CN(C)C(=O)CCc1nnc(Cc2ccc(-c3ccccc3)cc2)o1	-10.0	/	-0.8	-5.9	/	/	/	/	/
CCCOP(=O)(OCCC)C(Nc1ccc(C(C)C)cc1)c1ccc([N+](=O)[O-])cc1 (stereo not given)	28.0	12.6	9.1	35.2*	12.0	24.3	16.5	5.6	7.9
O=C(O)C1CCCN1c1nc(C(F)(F)F)nc2ccccc12 (stereo not given)	5.9	/	3.8	75.3*	-3.1	-10.5	-13.7	-12.2	4.5
CC(=O)Nc1ccc(S(=O)(=O)N2CCC(n3cnc4cc(F)ccc43)CC2)cc1	9.8	-0.4	1.9	35.1*	8.1	7.3	4.3	3.7	-4.9
COCCNC(=O)[C@H](CSCc1ccccc1)N1Cc2ccccc2C1=O	4.0	/	/	102.2*	0.3	3.4	3.0	-0.8	4.7
CCOC(=O)C1=C(C)NC(C)=C(C(=O)OCC)C1C(=O)OCC(=O)N(CC)C1CCS(=O)(=O)C1 (stereo not given)	-7.7	/	-2.1	-16.0	/	/	/	/	/
Cc1ccc(NC(=O)c2cc(S(=O)(=O)Nc3ccc(C)cc3)cs2)cc1	49.8	-4.5	-13.1	43.2*	37.4*	47.3*	35.3*	41.5*	20.8*
CC(C)c1nnc(NC(=O)CCC(=O)Nc2ccc3cn[nH]c3c2)s1	-3.6	/	/	38.8*	0.1	-0.9	3.5	5.9	13.4*
C=CCc1ccccc1OCC(O)CN1CCN(C(=O)OCC)CC1 (stereo not given)	31.4	8.0	3.3	35.2*	10.7	13.4	19.6*	1.1	6.0
Cc1ccc(S(=O)(=O)N(C)C)cc1NC(=S)N1CCCCC1CO (stereo not given)	-9.1	/	0.1	13.9	/	/	/	/	/
COc1ccc(OCC(O)CN2CCN(c3ccccc3)CC2)cc1 (stereo not given)	-7.0	/	8.3	-9.7	/	/	/	/	/
O=C(NC1=C(Nc2ccc(Cl)cc2)C(=O)c2ccccc2C1=O)c1ccccc1	-9.1	-3.6	2.0	4.4	/	/	/	/	/
C=CCc1ccccc1OCC(O)CN1CCN(c2ccc(C)cc2)CC1 (stereo not given)	45.2	7.1	-4.9	43.6*	28.5	31.1	54.5*	-0.4	46.6*
SMILES	NPY1 pot ag	NPY Y2 blocker	NPY Y1 blocker	NPY2 pot ag	NPY-Y2 confirm	NPY-Y1 counter	NPY-Y1 agonist 2	CNGC inhibitor	NPY-Y2 ag 2
Cc1ccc(/C=N/NC(=O)CNC(=O)c2ccc(S(=O)(=O)N3CCCC3)cc2)o1	28.5	/	-2.4	83.8*	-4.1	-1.2	-11.5	0.0	-6.0
CCN(CC)C(=O)COc1ccc(C=O)cc1OC	-1.6	0.6	-0.5	2.6	/	/	/	/	/
CCc1ccc(NC(=S)N(Cc2ccc(Cl)cc2)Cc2ccc(C(=O)O)cc2)cc1	0.8	/	0.0	32.3*	8.0	19.5	16.4	14.0	5.8
Cc1ccc(S(=O)(=O)N(C)CC(=O)OCC(=O)N2CCCC2=O)cc1	4.2	/	4.5	49.6*	-4.5	1.3	-8.2	-3.1	-1.6
COc1ccc(OC)c(Cc2nnc(CCC(=O)NCc3ccc(C)s3)o2)c1	3.2	/	6.9	-6.2	/	/	/	/	/
Cc1ccccc1C1CCCN(Cc2nc(CC3CC3)no2)C1 (stereo not given)	4.0	/	8.2	-4.1	/	/	/	/	/
Cc1ccc(NC(=O)c2ccccc2NS(=O)(=O)c2ccc(Cl)s2)cc1	21.3	7.7	-2.7	43.3*	-16.4	-60.3	-45.3	-21.8	-16.7
O=C(Nc1ccccc1)Nc1ncc([N+](=O)[O-])s1	20.9	/	3.4	30.8*	12.9	-12.0	-10.6	8.3	-2.7
NC(=O)c1ccc(N2CCN(S(=O)(=O)c3ccccc3)CC2)c([N+](=O)[O-])c1	18.7	/	7.5	31.1*	-3.8	-42.8	-26.2	-10.1	-7.7
Cc1ccc(CS(=O)(=O)c2ccc(C(=O)N3CCCCC3)cc2[N+](=O)[O-])cc1	-7.7	/	1.0	2.1	/	/	/	/	/
CCSc1nnc(NC(=O)CCNS(=O)(=O)c2cc(Br)cnc2N)s1	0.5	-4.0	0.8	28.1*	11.0	3.2	24.3*	15.5	24.3*
CC(=O)Nc1ccc(-c2cc3ccccc3o2)cc1	-5.8	0.8	2.4	28.6*	17.2	17.3	13.4	11.8	12.9*
COc1ccc(NC(=S)N/N=C/c2cccn2Cc2ccc(F)cc2)cc1	20.0	/	1.6	41.5*	16.9	6.5	-1.8	2.0	5.1
Cc1cc(NC(=O)c2ccccc2F)n(-c2nc3ccccc3[nH]2)n1	19.9	0.7	0.8	91.1*	-0.7	-4.3	-3.3	4.6	1.3

Screening data: PubChem, The Scripps Research Institute Molecular Screening Center
